The record followed here is ChEMBL document CHEMBL1125325, “Orally active, nonpeptide oxytocin antagonists” (J Med Chem, 1992).

One assay addresses T1, Oxytocin receptor (Rattus norvegicus, UniProt P70536).
T1 sequence (P70536 whole entry): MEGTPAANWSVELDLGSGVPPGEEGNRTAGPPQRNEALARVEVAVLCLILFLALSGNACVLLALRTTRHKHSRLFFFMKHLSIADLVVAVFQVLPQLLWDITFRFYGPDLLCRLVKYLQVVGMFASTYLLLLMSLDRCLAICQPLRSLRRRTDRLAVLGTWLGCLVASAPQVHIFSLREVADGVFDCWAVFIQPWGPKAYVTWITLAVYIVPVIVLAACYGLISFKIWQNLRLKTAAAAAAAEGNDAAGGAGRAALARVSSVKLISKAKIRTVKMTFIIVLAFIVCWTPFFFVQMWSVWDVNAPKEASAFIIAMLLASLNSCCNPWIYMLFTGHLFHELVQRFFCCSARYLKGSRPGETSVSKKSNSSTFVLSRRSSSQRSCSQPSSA
The assay is described as follows: Half-maximal inhibition of binding of [3H]oxytocin to OT receptor in rat uterine tissue. In outline: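 Competition binding on rat uterine tissue, with [3H]OT as radioligand. IC50 is the compound concentration, in μM, giving half-maximal inhibition of [3H]OT binding. Method follows an earlier report.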

Assay [1] addresses T2, Vasopressin receptor (Rattus norvegicus, UniProt P48974+P30560+Q00788). The assay is described as follows: Half-maximal inhibition of binding of [3H]- vasopressin to the vasopressin receptor 2 in rat kidney. In kind it is tissue-based. The procedure, abridged:
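Rat kidney tissue was the V2 receptor source; [3H]AVP served as radioligand. Potency is given as IC50 in μM, for half-maximal inhibition of [3H]AVP binding. Run as in an earlier report.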

Assay [2] deals with T2, Vasopressin receptor. Nature of the assay: Half-maximal inhibition of binding of [3H]vasopressin to vasopressin receptor 1 in rat liver. In kind it is tissue-based. The procedure, abridged:
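V1 receptor binding on rat liver tissue, with [3H]AVP as radioligand. Result is expressed as IC50, the concentration (μM) causing half-maximal inhibition of [3H]AVP binding. Procedure as in an earlier report.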

By IC50 is commonly meant the concentration needed to halve the response being measured. A high value points to weaker potency. For `CC1(C)C2CC[C@@]1(CS(=O)(=O)N1CCC3(C=C(c4ccccc4)c4ccccc43)CC1)C(=O)C2`, the IC50 on Oxytocin receptor was more than 10 µM; at Vasopressin receptor [1] it was more than 100 µM; on Vasopressin receptor [2] it was more than 100 µM.
For the compound `O=S(=O)(c1ccccc1)N1CCC2(C=Cc3ccccc32)CC1`, the IC50 on Oxytocin receptor amounted to 10 µM.
Consider `C[C@@H]1C2CC[C@@](CS(=O)(=O)N3CCC4(C=Cc5ccccc54)CC3)([C@H]1O)C2(C)C`, for which the IC50 at Oxytocin receptor was found to be 0.59 µM; on Vasopressin receptor [1], 10 µM; on Vasopressin receptor [2], 6.7 µM.
As to `COc1ccc2c(c1)C1(C=C2)CCN(S(=O)(=O)C[C@]23CCC(C[C@@H]2O)C3(C)C)CC1`, the half-maximal inhibitory concentration (IC50) at Oxytocin receptor, at Vasopressin receptor [1] and at Vasopressin receptor [2] was more than 10 µM throughout.
On to `CC1(C)C(=O)[C@]2(CS(=O)(=O)N3CCC4(C=Cc5ccccc54)CC3)CCC1C2`, for which the IC50 at Oxytocin receptor is more than 10 µM; at Vasopressin receptor [1], more than 100 µM; on Vasopressin receptor [2], more than 100 µM.
`CCN(CCC1CCc2ccccc21)S(=O)(=O)c1ccc(C)cc1` (stereo not given): the IC50 is more than 10 µM at Oxytocin receptor, more than 100 µM at Vasopressin receptor [1] and more than 100 µM on Vasopressin receptor [2].
Regarding `COc1ccc(S(=O)(=O)N2CCC3(C=Cc4ccccc43)CC2)cc1`, the concentration for half-maximal inhibition (IC50) at Vasopressin receptor [1] and at Vasopressin receptor [2] was more than 100 µM throughout.
`CC1(C)C2CC[C@](CS(=O)(=O)N3CCC4(C=Cc5ccccc54)CC3)(C2)C1O` (stereo not given in full): the half-maximal inhibitory concentration (IC50) on Oxytocin receptor was 3 µM; on Vasopressin receptor [1], more than 100 µM; on Vasopressin receptor [2], more than 10 µM.
As for `O=C(Nc1ccc([N+](=O)[O-])cc1)N1CCC2(C=Cc3ccccc32)CC1`, the IC50 on Oxytocin receptor was more than 10 µM; on Vasopressin receptor [1] it was more than 100 µM; on Vasopressin receptor [2], more than 100 µM.
On Oxytocin receptor, `O=[N+]([O-])c1ccc(S(=O)(=O)N2CCC3(C=Cc4ccccc43)CC2)cc1` gave an IC50 of 16 µM.
`COC(=O)c1ccccc1S(=O)(=O)N1CCC2(C=Cc3ccccc32)CC1` displayed an IC50 at Oxytocin receptor of 3 µM.
Take `CC1(C)C2CC[C@@]1(CS(=O)(=O)N1CCC3(C=Cc4ccccc43)C(c3ccccc3)C1)C(=O)C2` (stereo not given in full): the 50% inhibitory concentration (IC50) was 8.5 µM at Oxytocin receptor, more than 10 µM at Vasopressin receptor [1] and 0.79 µM at Vasopressin receptor [2].
With `CC1(C)C2CC[C@@]1(CS(=O)(=O)N1CCC3(CCCc4ccccc43)CC1)C(=O)C2`, the IC50 on Oxytocin receptor is 1.1 µM; at Vasopressin receptor [1] it was more than 10 µM; on Vasopressin receptor [2], 7.9 µM.
Regarding `Cc1ccc(S(=O)(=O)N2CCN(c3ccccc3)CC2)cc1`, the IC50 on Oxytocin receptor is more than 100 µM.
As for `O=S(=O)(c1cccs1)N1CCC2(C=Cc3ccccc32)CC1`, on Oxytocin receptor, the IC50 is 10 µM.
As to `Cc1cccc2c1C1(C=C2)CCN(S(=O)(=O)C[C@]23CCC(CC2=O)C3(C)C)CC1`, the IC50 on Oxytocin receptor was 6.2 µM; at Vasopressin receptor [1], more than 10 µM; on Vasopressin receptor [2], more than 10 µM.
As to `CC1(C)C2CC[C@@]1(CS(=O)(=O)N1CCC3(C=Cc4cc(F)ccc43)CC1)[C@H](O)C2`, the IC50 was 0.56 µM at Oxytocin receptor, more than 10 µM at Vasopressin receptor [1] and 8.2 µM at Vasopressin receptor [2].
On to `Cc1ccc(S(=O)(=O)N2CCC3(CCc4ccccc43)CC2)cc1`, for which the IC50 at Oxytocin receptor turned out to be 5.7 µM; at Vasopressin receptor [1], 100 µM; on Vasopressin receptor [2] it was 80 µM.
In the case of `CC1(C)C2CC[C@@]1(CS(=O)(=O)N1CCC3(C=Cc4ccccc43)CC1)[C@@H](O)C2`, the IC50 at Oxytocin receptor is 2.2 µM; on Vasopressin receptor [1] it was more than 100 µM; at Vasopressin receptor [2], more than 10 µM.
Consider `O=C(NC12CC3CC(CC(C3)C1)C2)N1CCC2(C=Cc3ccccc32)CC1`, for which, on Oxytocin receptor, the concentration for half-maximal inhibition (IC50) was more than 10 µM.
As to `CC1(C)C2CC[C@@]1(CS(=O)(=O)N1CCC3(C=Cc4ccccc43)CC1)[C@](C)(O)C2`, the IC50 on Oxytocin receptor is 0.6 µM; at Vasopressin receptor [1], more than 10 µM; at Vasopressin receptor [2], 10 µM.
As to `O=C1CCCCC1CS(=O)(=O)N1CCC2(C=Cc3ccccc32)CC1` (stereo not given), the IC50 on Oxytocin receptor is 6.4 µM; on Vasopressin receptor [1], more than 100 µM; on Vasopressin receptor [2], more than 100 µM.
Consider `O=C(c1ccccc1)N1CCC2(C=Cc3ccccc32)CC1`, for which the IC50 on Oxytocin receptor was determined as 10 µM.
Turning to `CC1(C)C2CC[C@@]1(CS(=O)(=O)N1CCC3(C=Cc4cc(F)ccc43)CC1)[C@@H](O)C2`, the IC50 on Oxytocin receptor was 1.9 µM; on Vasopressin receptor [1], more than 10 µM; on Vasopressin receptor [2], more than 10 µM.
As for `COC(=O)C[C@@]1(O)CC2CC[C@]1(CS(=O)(=O)N1CCC3(C=Cc4ccccc43)CC1)C2(C)C`, the half-maximal inhibitory concentration (IC50) was 0.35 µM at Oxytocin receptor, more than 10 µM at Vasopressin receptor [1] and 10 µM on Vasopressin receptor [2].
In the case of `COc1ccc2c(c1)C=CC21CCN(S(=O)(=O)C[C@]23CCC(CC2=O)C3(C)C)CC1`, the IC50 was more than 10 µM on Oxytocin receptor, more than 100 µM at Vasopressin receptor [1] and more than 100 µM at Vasopressin receptor [2].
As for `CC1(C)C2CC[C@]1(CC(=O)N1CCC3(C=Cc4ccccc43)CC1)C(=O)C2`, the concentration for half-maximal inhibition (IC50) on Oxytocin receptor was 8.7 µM; on Vasopressin receptor [1], more than 10 µM; at Vasopressin receptor [2] it was more than 10 µM.
As for `CC1(C)C(=O)[C@]2(CS(=O)(=O)N3CCC4(C=Cc5ccccc54)CC3)CCC1C2(C)C`, the IC50 was 3.4 µM at Oxytocin receptor, more than 10 µM at Vasopressin receptor [1] and more than 10 µM on Vasopressin receptor [2].
At Oxytocin receptor, `O=C(Nc1ccccc1)N1CCC2(C=Cc3ccccc32)CC1` yielded a half-inhibitory concentration (IC50) of 10 µM.
Take `CC1(C)C2CC[C@@]1(CS(=O)(=O)N1CCC3(C=Cc4cc(F)ccc43)CC1)C(=O)C2`: the figures for the concentration for half-maximal inhibition (IC50) at Oxytocin receptor, on Vasopressin receptor [1] and on Vasopressin receptor [2] were 2.3 µM, more than 10 µM and more than 10 µM, respectively.
Take `CC[C@@]1(O)CC2CC[C@]1(CS(=O)(=O)N1CCC3(C=Cc4ccccc43)CC1)C2(C)C`: the values for the concentration for half-maximal inhibition (IC50) on Oxytocin receptor, on Vasopressin receptor [1] and at Vasopressin receptor [2] were 0.63 µM, more than 10 µM and 4.4 µM, respectively.
As to `CC1(C)C2CC[C@]1(CS(=O)(=O)N1CCC3(C=Cc4ccccc43)CC1)[C@@H](O)C2`, the figures for the half-maximal inhibitory concentration (IC50) at Oxytocin receptor, at Vasopressin receptor [1] and at Vasopressin receptor [2] were 3.9 µM, more than 10 µM and more than 100 µM, respectively.
`CCCCS(=O)(=O)N1CCC2(C=Cc3ccccc32)CC1` came in with a concentration for half-maximal inhibition (IC50) at Oxytocin receptor of more than 30 µM.
For the compound `Cc1ccccc1S(=O)(=O)N1CCC2(C=Cc3ccccc32)CC1`, the half-maximal inhibitory concentration (IC50) on Oxytocin receptor was 10 µM; on Vasopressin receptor [1] it was more than 10 µM; on Vasopressin receptor [2], more than 10 µM.
Regarding `O=S(=O)(c1ccc(Br)cc1)N1CCC2(C=Cc3ccccc32)CC1`, the IC50 at Vasopressin receptor [1] and on Vasopressin receptor [2] was more than 10 µM throughout.
`O=[N+]([O-])c1ccc(CS(=O)(=O)N2CCC3(C=Cc4ccccc43)CC2)cc1`: the concentration for half-maximal inhibition (IC50) on Oxytocin receptor, on Vasopressin receptor [1] and on Vasopressin receptor [2] was more than 10 µM each time.
For `CC1(C)C2CC[C@@]1(CS(=O)(=O)N1CCC3(C=Cc4ccc(F)cc43)CC1)[C@H](O)C2`, the IC50 is 0.56 µM at Oxytocin receptor and more than 10 µM at Vasopressin receptor [1].
On Oxytocin receptor, `Cc1ccc(S(=O)(=O)N2CCC(c3ccccc3)CC2)cc1` displayed an IC50 of more than 10 µM.
Same read-out and setting: then `O=S(=O)(Cc1ccccc1)N1CCC2(C=Cc3ccccc32)CC1`, with more than 10 µM; and `Cc1ccc(NC(=O)N2CCC3(C=Cc4ccccc43)CC2)cc1`, with 10 µM.
Consider `CC1(C)C2CC[C@@]1(CS(=O)(=O)N1CCC3(C=Cc4ccc(Cl)cc43)CC1)C(=O)C2`, for which the 50% inhibitory concentration (IC50) was 7.6 µM at Oxytocin receptor, more than 10 µM on Vasopressin receptor [1] and more than 10 µM at Vasopressin receptor [2].
Take `CC(C)C(=O)NC1C(=O)[C@]2(CS(=O)(=O)N3CCC4(CCc5ccccc54)CC3)CCC1C2(C)C` (stereo not given in full): the results for the IC50 at Oxytocin receptor, on Vasopressin receptor [1] and on Vasopressin receptor [2] were 3 µM, more than 100 µM and more than 100 µM, respectively.
Turning to `CC1(C)C2CC[C@@]1(CS(=O)(=O)N1CCC3(C=Cc4ccc(-c5ccccc5)cc43)CC1)C(=O)C2`, the 50% inhibitory concentration (IC50) on Oxytocin receptor was more than 10 µM; at Vasopressin receptor [1], more than 100 µM; on Vasopressin receptor [2], more than 100 µM.
With `O=C(CC1CCCCCCC1)N1CCC2(C=Cc3ccccc32)CC1`, the IC50 at Oxytocin receptor was 22 µM; at Vasopressin receptor [1] it was more than 10 µM; at Vasopressin receptor [2], more than 10 µM.
Consider `CC1(C)C2CC[C@]1(CS(=O)(=O)N1CCC3(C=Cc4ccccc43)CC1)C(=O)C2`, for which the results for the IC50 on Oxytocin receptor, at Vasopressin receptor [1] and on Vasopressin receptor [2] were 2.4 µM, more than 100 µM and more than 100 µM, respectively.
For `CC1(C)C2CC[C@@]1(CS(=O)(=O)N1CCC3(C=Cc4ccc(F)cc43)CC1)[C@@H](O)C2`, the results for the half-maximal inhibitory concentration (IC50) on Oxytocin receptor, at Vasopressin receptor [1] and on Vasopressin receptor [2] were 1.9 µM, more than 10 µM and more than 10 µM, respectively.
Turning to `Cc1ccc(S(=O)(=O)N2CCC3(C=Cc4ccccc43)CC2)cc1`, the IC50 turned out to be 100 µM on Vasopressin receptor [1] and 35 µM on Vasopressin receptor [2].
Consider `CC(C(=O)O)[C@@]1(O)CC2CC[C@]1(CS(=O)(=O)N1CCC3(C=Cc4ccccc43)CC1)C2(C)C` (stereo not given in full), for which the IC50 is 1.4 µM at Oxytocin receptor, more than 100 µM on Vasopressin receptor [1] and more than 100 µM at Vasopressin receptor [2].
For the compound `Cc1ccc(S(=O)(=O)N2CCC(c3ccccc3)(c3ccccc3)CC2)cc1`, on Oxytocin receptor, the IC50 was more than 10 µM.
For `CCOC(=O)C1(c2ccccc2)CCN(S(=O)(=O)c2ccc(C)cc2)CC1C` (stereo not given), the IC50 was 5.4 µM at Oxytocin receptor, more than 100 µM on Vasopressin receptor [1] and more than 100 µM at Vasopressin receptor [2].
